Source: PubChem BioAssay (several laboratories)
The list is not random: actives were taken first. Their share in the collection is about 3.7%.
EBI2 antag: EBI2 receptor antagonists, beta-arrestin recruitment, primary screen, cell-based, luminescence, 7a,25-OHC stimulation, uHTS. 0.81% of 360,000 active. inhibition, % at 5 µM. 7a,25-OHC stimulated. AID 651636, 2012. G-protein coupled receptor 183 (Homo sapiens), P32249; in the data active = inhibition above about 38%;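 also: enzyme fragment complementation signal reports receptor beta-arrestin coupling in cells; 0% = agonist plus DMSO wells and 100% = wells without agonist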
Myeloid diff 2: induction of myeloid progenitor differentiation, primary screen, cell-based, flow cytometry, MLPCN library; ER-HoxA9 myeloid progenitors, lysozyme-GFP differentiation; calls only at 10 µM; 1% of 360,000 active;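 active = normalized GFP-positive differentiation at or above the plate's own cutoff, the solvent-only control mean plus 3 SD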;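 also: cells exposed to compound for four days before flow analysis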
MC4R antag cAMP: MC4R antagonists of cAMP signaling, primary screen, cell-based, TR-FRET, antagonist arm of biased-ligand search; Melanocortin receptor 4 (Homo sapiens), P32245; MC4R-expressing cells, MTII-stimulated cAMP, LANCE TR-FRET; inhibition, % at 6.5 µM; 0.48% of 360,000 active; AID 540295, 2011;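 active = inhibition above its plate's cutoff, the mean of tested wells on that plate plus 3 SD, cut at about 29% in these data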;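 also: 0% = Melanotan II alone and 100% = Melanotan II plus saturating MCL0020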
Target sequence (P32245 whole entry, looked up): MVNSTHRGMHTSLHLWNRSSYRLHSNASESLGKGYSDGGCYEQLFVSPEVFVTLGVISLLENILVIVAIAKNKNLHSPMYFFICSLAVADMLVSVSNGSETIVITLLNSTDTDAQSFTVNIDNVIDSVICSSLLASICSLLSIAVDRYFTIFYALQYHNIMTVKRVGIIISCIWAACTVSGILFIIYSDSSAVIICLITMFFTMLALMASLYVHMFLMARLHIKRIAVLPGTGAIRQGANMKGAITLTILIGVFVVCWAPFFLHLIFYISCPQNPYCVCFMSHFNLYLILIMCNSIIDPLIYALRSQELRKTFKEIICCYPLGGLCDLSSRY
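Material – human MC4R-expressing U2OS cells · Repeats – no replicates · Detection – TR-FRET with Eu-cAMP and labeled anti-cAMP, 671 nm · Times – compound 30 min, challenge 1 h, detection 1 h · Compound – single nominal compound dose of 6.5 µM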
Granule exo inh: LAMP-1 surface exposure blockers, TALL-104 cells – cell-based, flow cytometry, MLPCN library, primary screen; TALL-104 LAMP-1 surface exposure; cells stimulated with thapsigargin and PMA; 0.66% of 360,000 active; AID 651702, 2012; inhibition, % at 10 µM;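 active = inhibition above about 55%, limit read from the data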
MC4R barr agon: MC4R agonists recruiting beta-arrestin, primary screen, cell-based, luminescence, agonist arm of biased-ligand search. Melanocortin receptor 4 (Homo sapiens), P32245. U2OS MC4R beta-arrestin complementation; percent of melanotan II response, DMSO zero. activation, % at 8.9 µM. 0.98% of 360,000 active. AID 540308, 2011;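 active = activation above a per-plate cutoff, the mean activation of sample wells on that plate plus 3 SD, cut at about 8% in these data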
Myeloid diff: inducers of myeloid progenitor differentiation, confirmation, cell-based, GFP/Mac1 flow cytometry, cherry pick 01. shares compounds with Myeloid diff 2. AID 651706, 2012. calls only. 2% of 2,300 active. ER-HoxA9 myeloid progenitors, GFP/Mac1 double-positive flow;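 active = share of green or green-and-red cells above 9 and 9% in run 1 or 4 and 3% in run 2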
GFP autofluor: counter-screen for myeloid differentiation promoters: compound fluorescence; shares compounds with Myeloid diff 2; ER-HoxA9 myeloid progenitors, no estrogen, GFP autofluorescence flow cytometry; vehicle wells 0%, positive control 100%; fluorescence response, % (test concentration not listed); 7.4% of 2,300 active; AID 651707;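 active = over 5% cells positive for green fluorescent reporter, or over 2% positive for both it and APC stain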;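 also: range taken on the double positive population between DMSO and positive control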
The depositor's hits bear a star; i = inactive; / = not tested or not shown; + = active, no number.

SMILES	EBI2 antag	Myeloid diff 2	MC4R antag cAMP	Granule exo inh	MC4R barr agon	Myeloid diff	GFP autofluor
Fc1ccc(-c2cc3nc(-c4ccccc4)cc(N4CCOCC4)n3n2)cc1	36	i	16	-2	1	i	0
Cc1cc(NC(=O)CN2CC(C)OC(C)C2)n(-c2nc3ccccc3s2)n1 (centres undefined)	18	i	-4	-2	-2	/	/
CC(C)OCCCNC(=O)CCCC(=O)Nc1ccc(OCCc2ccccc2)cc1	-13	i	23	-7	1	/	/
Cc1cc(C(=O)OCC(=O)Nc2cccc(S(N)(=O)=O)c2)c2ccccc2n1	3	i	-2	1	-1	/	/
CCOC(=O)/C=C1\Nc2ccccc2OC1=O	-7	+	26	-2	-1	i	0
Cc1ccccc1CSCc1nc(N)nc(Nc2ccccc2C)n1	1	i	6	-2	1	/	/
CC(C)(C)c1ccc(OCc2ccc(C(=O)NN)o2)cc1	1	+	18	4	0	i	0
CN1CCc2c(sc(/N=C/c3ccco3)c2C(N)=O)C1	-3	i	-4	0	1	/	/
COc1ccc(N(CC(=O)Nc2cc(C)ccc2C)S(=O)(=O)c2c(C)noc2C)cc1	-6	i	1	-1	-3	/	/
COc1ccc(NC(=O)CN2CCN(c3nc(-c4cccc(OC)c4)cs3)CC2)cc1	8	i	0	-1	5	/	/
N/C(=N\OC(=O)C12CC3CC(CC(C3)C1)C2)c1cccnc1	-32	i	10	1	0	i	0
CCOC(=O)c1cnc2ccc(OCC)cc2c1NCc1cccnc1	0	i	25	-4	2	/	/
CCc1nc2c(OCc3cc(Cl)cc(Cl)c3)cccn2c1N(C)C(=O)c1cccc(OC)c1	20	i	13	0	0	/	/
CC1CCc2c(sc(Nc3nc4c(F)cccc4s3)c2C(N)=O)C1 (centres undefined)	-5	+	8	85*	-1	i	6.4*
Cc1ccc(NC(=O)CCCC(=O)O)c(Br)c1	-4	i	1	-3	-2	/	/
Cc1nn(C)c(Sc2ccccc2N)c1[N+](=O)[O-]	9	i	-3	42	2	i	1
Cc1cc(C)n(-c2cc(N3CCN(S(=O)(=O)c4ccc(Br)cc4)CC3)ccc2[N+](=O)[O-])n1	5	i	4	6	-3	i	0
CN1CCN(c2ccc(-c3cc(NC=O)c4ncc(-c5ccc(F)cc5)n4c3)cc2)CC1	17	+	3	8	0	i	0
CC[C@]12c3[nH]c4cc(-c5ccco5)ccc4c3CCN1C(=O)[C@@H](CC(=O)NCCN1CCOCC1)C[C@@H]2C(=O)N1CCN(C(=O)C2CC2)CC1	4	i	9	3	-1	/	/
O=C(NCC1CCCCC1)C12CN(Cc3ccccc3)CC1C(c1cccc([N+](=O)[O-])c1)=NO2 (centres undefined)	8	+	14	-5	2	i	0
Cc1cc2cc(CN(CC3CCCO3)C(=S)Nc3ccccc3)c(=O)[nH]c2cc1C (centres undefined)	4	+	15	-2	1	i	5
Cc1cc(-c2ccc([N+](=O)[O-])cc2)nc2ccccc12	4	i	0	1	-3	/	/
CC(C)(C)CC(C)(C)NCC(O)COc1c(F)cc(Br)cc1F (centres undefined)	-10	+	-7	-1	7	i	0
Cc1ccc(S(=O)(=O)N(C(=N)N)c2nc(N(C)C)nc(N(C)C)n2)cc1	-4	i	11	-3	1	/	/
O=C(Nc1ccc2oc(-c3ccccc3F)nc2c1)c1ccccc1F	-2	i	1	17	1	/	/
SMILES	EBI2 antag	Myeloid diff 2	MC4R antag cAMP	Granule exo inh	MC4R barr agon	Myeloid diff	GFP autofluor
CCCCOc1ccc(C2/C(=C(/O)c3ccc4c(c3)CC(C)O4)C(=O)C(=O)N2CCCN2CCOCC2)cc1OC (centres undefined)	-5	i	-3	0	-2	/	/
O=C1Nc2ccccc2N(O)N1c1ccc(Cl)cc1	-10	i	18	-2	-1	/	/
O=C(Cc1ccccc1)c1ccc2c(c1)OCCO2	4	i	-3	-4	-2	/	/
COc1ccc(C2CC(c3ccc4ccccc4c3)=NN2C(=O)CN2CCC(C(N)=O)CC2)cc1 (centres undefined)	-6	i	-2	29	-1	/	/
COc1cccc(C(C)(O)c2nc(-c3ccc(F)cc3OC)cs2)c1 (centres undefined)	0	i	10	-7	0	/	/
CCn1ncc(C2=NOC(C(=O)NCC(C)C)C2)c1C (centres undefined)	4	i	0	-1	-2	/	/
CCS(=O)(=O)NCCNc1ccc([N+](=O)[O-])cc1	2	i	-4	2	-3	/	/
CC1CN(c2ncnc3c2oc2ccccc23)CC(C)O1 (centres undefined)	1	i	0	-6	2	/	/
Cc1nn(CC(=O)NCc2ccccc2Cl)c(C)c1[N+](=O)[O-]	-8	+	10	-2	0	i	1
COc1ccccc1NC(=O)N1C2CCCC1CC(NC(=O)c1ccccc1)C2 (centres undefined)	1	i	4	-1	1	/	/
COc1ccc(NC(=O)CN2CCC(Cc3ccccc3)CC2)cc1S(=O)(=O)N1CCOCC1	9	i	4	0	1	/	/
COc1ccccc1C(O)c1ncc(-c2ccccc2C)[nH]1 (centres undefined)	-3	i	6	-1	-1	/	/
COc1ccc(C(=O)COC(=O)[C@@H](NS(=O)(=O)c2ccccc2)C(C)C)cc1	11	i	10	36	0	/	/
O=Cc1sc(Nc2ccccc2)nc1Cl	-4	+	-1	1	0	i	52*
Nc1ccc2nn(-c3ccccc3)nc2c1	-7	i	-1	16	8	i	1
O=C(Nc1ccc2c(c1)OCO2)c1cc(C2CCCCN2S(=O)(=O)c2cccs2)on1 (centres undefined)	-1	i	1	-4	-1	/	/
COc1cccc(-c2cc(C(=O)NCc3ccc(Cl)cc3)no2)c1	32	i	7	-2	0	i	0
N#Cc1c(N2CCN(c3ccc([N+](=O)[O-])cc3)CC2)[n+](=O)c2ccc(Cl)cc2n1[O-]	-11	i	4	-5	-3	/	/
CCC(=S)/C=C1\Sc2ccccc2N1CCCS(=O)(=O)O	-5	i	3	0	-3	i	4
CN(Cc1ccccc1F)C(=O)c1ccc2c(=O)n3c(nc2c1)CCC3	-7	i	5	3	-1	/	/
Cc1cc(C)n2nc(CCCO)nc2n1	-16	i	15	3	-2	/	/
